Thrombin inh: human alpha-thrombin inhibitors, primary screen, counter-screen for coagulation protease inhibitor project, biochemical, 1536-well, fluorogenic AMC substrate | AID 1046, 2008 | 220,000 compounds, 0.26% hits | Boc-VPR-AMC fluorogenic substrate cleavage | inhibition, % at 5 µM | Prothrombin (Homo sapiens), P00734;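 active means inhibition at or above 40%; inactive means inhibition below 40%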;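 further: 0% = enzyme with no compound and 100% = wells without enzyme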
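Test system: human alpha-thrombin protein / Dosing: one concentration per compound, 5 µM, with 0.2% DMSO / Medium: pH 7.5 Tris-saline with Tween 20 / Benchmarks: no-compound enzyme wells and no-enzyme blanks / Read-out basis: percent inhibition of thrombin substrate cleavage / Timing: reaction at room temperature / Measured by: fluorescence, ex 355 nm, em 460 nm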
FXIa inh: human FXIa protease inhibitors, primary screen, biochemical, 1536-well. Coagulation factor XI (Homo sapiens), P03951. purified FXIa, Boc-Glu-Ala-Arg-AMC fluorogenic substrate. inhibition, % at 5 µM. 220,000 compounds, 0.14% hits. AID 798, 2007;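 active means inhibition of at least 40%; inactive means inhibition below 40%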;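 further: fluorescence of freed AMC excited at 355 nm; 0% = enzyme without compound and 100% = no enzyme blank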
FXIIa inh 1536: human FXIIa protease inhibitors, primary screen, biochemical, 1536-well; Coagulation factor XII (Homo sapiens), P00748; purified FXIIa, Boc-QGR-AMC fluorogenic substrate, 2 h; inhibition, % at 5 µM; 220,000 compounds, 0.3% hits; AID 800, 2007; in the data active means inhibition above about 40%;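 further: 0% = enzyme with no compound and 100% = blank without enzyme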
Furin inh: human furin inhibitors, primary screen, biochemical, fluorescence intensity; purified furin, fluorogenic substrate cleavage; 220,000 compounds, 0.061% hits; P09958; inhibition, % at 20 µM or 30 µM; in the data active means inhibition above about 25%
hK5 inh: human KLK5 protease inhibitors, primary screen, biochemical, 1536-well; inhibition, % at 5 µM; 210,000 compounds, 0.59% hits; recombinant hK5, fluorogenic AMC substrate cleavage;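 active means inhibition of 40% or more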;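 further: 0% = enzyme controls without compound and 100% = no-enzyme blanks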
Target sequence (Q9Y337 67-293 limits assumed): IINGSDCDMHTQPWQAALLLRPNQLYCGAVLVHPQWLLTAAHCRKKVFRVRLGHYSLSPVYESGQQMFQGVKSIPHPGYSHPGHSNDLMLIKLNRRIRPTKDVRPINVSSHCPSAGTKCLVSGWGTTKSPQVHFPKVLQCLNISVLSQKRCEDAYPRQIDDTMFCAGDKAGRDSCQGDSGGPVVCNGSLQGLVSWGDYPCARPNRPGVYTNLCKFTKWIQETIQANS
Starred values were filed as active, the others as inactive; / = no result given. Shown are actives, neighbours in structure and some others; about 1.1% of the full set was active somewhere.

SMILES	Thrombin inh	FXIa inh	FXIIa inh 1536	Furin inh	hK5 inh
CCCNC(=O)CN(C1CCCCC1)S(C)(=O)=O	-5	-8	7	-14	-13
CSCCC(C(=O)OC1CCOC1=O)N1C(=O)c2ccccc2C1=O (stereo not given)	9	-3	4	-23	0
COc1ccc(O)c(/C=N/NC(=O)c2cc(=O)[nH]c3ccccc23)c1	20	37	66*	-6	14
CSc1sc(-c2n[nH]c(=S)n2C)c2c1C=CCC2	0	2	8	-17	3
Cc1cc(C)c2nc(C)cc(Nc3ccc(C(=O)N(C)C)cc3)c2c1	3	-2	11	16	4
CNS(=O)(=O)c1cc(C(=O)O)ccc1OC	18	9	41*	-7	18
O=C1c2oc3ccccc3c(=O)c2C(c2cccc(F)c2)N1CCCO (stereo not given)	-2	-7	51*	-24	-3
CC(NC(=O)CN(C1CCCCC1)S(C)(=O)=O)c1ccccc1 (stereo not given)	61*	18	18	-21	36
COc1cc(NC(=O)c2ccccc2)c(OC)cc1Cl	-5	1	6	27*	-9
O=C(Nc1cc([N+](=O)[O-])ccc1N1CCOCC1)c1ccco1	29	43*	16	2	21
Cc1cc(-c2cc(N)n(-c3ccccc3)n2)c(C)n1C1CCCC1	5	1	-2	3	-3
Oc1ccc(/C=N/Nc2nc(-c3cccnc3)nc3ccccc23)c(O)c1	7	42*	25	-2	40
CC(=O)Nc1ccc(S(=O)(=O)NCc2cccnc2)cc1	31	22	1	-10	47*
C=CCOc1ccc(/C(O)=C2\C(=O)C(=O)N(CCCOC)C2c2ccc(O)c(OC)c2)cc1 (stereo not given)	-5	5	1	-19	-1
Cc1cc(C(=O)Nc2nc(C)c(C(=O)N(C)C)s2)ccc1[N+](=O)[O-]	43*	15	53*	-14	24
Clc1ccc(-c2cc(-c3nnc4n3CCCCC4)c3ccccc3n2)cc1	-2	1	12	-17	-3
COc1ccc(Oc2nc(C)cc(C)c2S(C)(=O)=O)cc1	0	4	14	-18	-15
CCC(C)(C)n1nnnc1C(c1cc2ccc(OC)cc2[nH]c1=O)N1CCN(C2CCCCC2)CC1 (stereo not given)	31	7	-3	-5	57*
CCOc1ccccc1N1CCN(C(=O)c2csc(C)c2CC)CC1	3	1	3	-11	-15
Cc1ccc2nc(NC(=O)CSCC(=O)OCC(=O)c3ccccc3)sc2c1	93*	10	10	-27	-11
CCCCn1c(N)c(NCC)c(=O)[nH]c1=O	-3	3	10	-18	2
CCOC(=O)C1(C)C=C(Nc2cccc(OC)c2)C(=O)N1c1ccccc1 (stereo not given)	28	22	21	-18	44*
COc1ccccc1NC(=O)c1cc(S(=O)(=O)N2CCOCC2)ccc1Cl	-5	0	10	29*	-15
CCOCCCNC(=S)Nc1cc(C)cc(C)c1	22	7	10	-15	-12
O=C(OCCCC(=O)N1CCOCC1)c1ccccc1	5	-3	18	-19	42*
SMILES	Thrombin inh	FXIa inh	FXIIa inh 1536	Furin inh	hK5 inh
CN(C)S(=O)(=O)Oc1ccsc1C(=O)Nc1ccc(Br)cc1	-8	-3	6	-21	-8
CC(=O)NC(=S)Nc1ccc(S(=O)(=O)Nc2ncccn2)cc1	-4	-10	4	-26	5
COc1ccc(C2N3CC4(C)CN2CC(C)(C3)C4=O)cc1OC (stereo not given)	17	16	32	-32	61*
CCCCc1n[nH]c2c1C(=O)CC(C)(C)C2	-2	2	6	-16	4
COc1ccccc1-n1cc(C(=O)NCC(=O)N2CCN(c3ccccc3)CC2)c2ccccc2c1=O	-1	0	8	-4	-2
C(=N\Nc1nc2ccccc2[nH]1)/C1CCCCC1	-12	5	6	-27	-7
CC(=O)NC(CC(=O)NC1CCCCCC1)c1ccccc1 (stereo not given)	-1	1	11	-17	-23
CC(SC1=NCCS1)C(=O)Nc1nnc(-c2ccc(Cl)cc2)s1 (stereo not given)	-1	-6	-2	-18	-4

Source: PubChem BioAssay
